Results from ChEMBL document CHEMBL1138043, “Exploration of orally available calpain inhibitors 2: peptidyl hemiacetal derivatives” (J Med Chem, 2006).
Converted amounts (≈) assume the structure as drawn. The source made the active and inactive calls. No cut-off for these calls is given here.

Key:
[1] = AUC (0-infinity) in Sprague-Dawley rat at 3 mg/kg, iv; assay type: ADME, organism-based; parameters: time infinity, dose 3 mg/kg, route intravenous; conditions: plasma
Method in brief: (§1)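 Male Sprague-Dawley rats (200-250 g), single dose. Oral dosing as a suspension in 0.5% carboxymethyl cellulose; iv dosing at 10 mg/mL in 60% poly(ethylene glycol)/40% water. Plasma was taken from abdominal aorta blood under isoflurane at 0.1 (iv only), 0.25, 0.5, 1, 2, 4 and 8 h, with n = 4 or 5 per time point. Samples underwent solid-phase extraction and LC-MS/MS (MRM). Values are mean ± SD.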

[2] = Oral bioavailability in Sprague-Dawley rat; assay type: ADME, organism-based; conditions: in vivo; method in brief: as §1
[3] = Volume of distribution in Sprague-Dawley rat at 3 mg/kg, iv; assay type: ADME, organism-based; parameters: dose 3 mg/kg, route intravenous; conditions: in vivo, read-out: Vdss; method in brief: as §1
[4] = Clearance in Sprague-Dawley rat at 3 mg/kg, iv; assay type: ADME, organism-based; parameters: dose 3 mg/kg, route intravenous; conditions: in vivo; method in brief: as §1
[5] = Lipophilicity, log D of the compound; assay type: physicochemical; conditions: octanol/water
[6] = molecular target: T1, Calpain-2 catalytic subunit (Sus scrofa, UniProt P43367); test: Inhibition of porcein kidney m calpain
T1 sequence (P43367 whole entry): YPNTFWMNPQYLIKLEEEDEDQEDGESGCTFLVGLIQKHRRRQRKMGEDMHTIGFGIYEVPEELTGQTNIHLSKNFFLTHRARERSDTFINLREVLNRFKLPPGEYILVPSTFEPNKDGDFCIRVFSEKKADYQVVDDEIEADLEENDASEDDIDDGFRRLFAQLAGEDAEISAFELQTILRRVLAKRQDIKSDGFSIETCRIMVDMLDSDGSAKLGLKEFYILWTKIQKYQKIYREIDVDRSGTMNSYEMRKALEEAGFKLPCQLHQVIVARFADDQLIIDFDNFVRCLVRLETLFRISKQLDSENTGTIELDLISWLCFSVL
Method in brief: (§2)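 Casein substrate at 0.5 mg/mL in 50 mM Tris-HCl pH 7.4 with 20 mM dithiothreitol and 1.0 nmol enzyme. Inhibitors were added in DMSO. Reaction was started with 20 mM CaCl2; blank wells received 1 mM EDTA instead. Incubation ran 60 min at 30 °C. Percent inhibition came from OD differences. IC50 is the mean of two independent determinations.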

[7] = Tmax in Sprague-Dawley rat at 500 mg/kg, po; assay type: ADME, organism-based; parameters: dose 500 mg/kg, route oral; conditions: in vivo; method in brief: as §1
[8] = AUC (0-infinity) in Sprague-Dawley rat at 500 mg/kg, po; assay type: ADME, organism-based; parameters: time infinity, dose 500 mg/kg, route oral; conditions: plasma; method in brief: as §1
[9] = Terminal half life in Sprague-Dawley rat at 3 mg/kg, iv; assay type: ADME, organism-based; parameters: dose 3 mg/kg, route intravenous; conditions: in vivo; method in brief: as §1
Rattus norvegicus [10] = test: Neuroprotective activity in Sprague-Dawley rat ischemia-reperfusion model measured as cell density in retinal ganglion cell layer at 500 mg/kg, po; assay type: functional, organism-based; parameters: dose 500 mg/kg
Method in brief: (§3)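 Male Sprague-Dawley rats (150-250 g) received oral doses as a suspension in 0.5% CMC, 15 min before ischemia and again after reperfusion. Controls received vehicle. HE-stained nuclei in the ganglion cell layer 1-2 mm from the optic disk were counted over a 250 µm width at three sites. Comparison by Student t-test.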

[11] = Apparent permeability from apical to basolateral side of the Caco-2 cell; assay type: ADME, cell-based; conditions: human
[12] = Metabolic stability in human hepatic S9 fraction after 0.5 hrs; assay type: ADME; conditions: liver S9 fraction, read-out: Stability
Method in brief: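 Compound at 5 µM final (added in acetonitrile) was incubated with human hepatic S9 in 50 mM potassium phosphate pH 7.4. An NADPH-generating system was present (3 mM MgCl2, 1 mM NADP+, 5 mM glucose-6-phosphate, 1 U/mL G6PDH). Incubation ran 30 min at 37 °C and was quenched with acetonitrile. Residual parent was measured by LC-UV or LC-MS/MS, n = 1.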

[13] = Aqueous solubility at pH 7 at 25 degreeC; assay type: physicochemical
[14] = Cmax in Sprague-Dawley rat at 500 mg/kg, po; assay type: ADME, organism-based; parameters: dose 500 mg/kg, route oral; conditions: in vivo; method in brief: as §1
Rattus norvegicus [15] = test: Neuroprotective activity in Sprague-Dawley rat ischemia-reperfusion model measured as cell density in retinal ganglion cell layer at 30 mg/kg, po relative to control; assay type: functional, organism-based; parameters: dose 30 mg/kg; method in brief: as §3
[16] = Tmax in Sprague-Dawley rat at 10 mg/kg, po; assay type: ADME, organism-based; parameters: dose 10 mg/kg, route oral; conditions: in vivo; method in brief: as §1
[17] = Cmax in Sprague-Dawley rat at 10 mg/kg, po; assay type: ADME, organism-based; parameters: dose 10 mg/kg, route oral; conditions: in vivo; method in brief: as §1
Rattus norvegicus [18] = test: Neuroprotective activity in Sprague-Dawley rat ischemia-reperfusion model measured as cell density in retinal ganglion cell layer at 100 mg/kg, po relative to control; assay type: functional; method in brief: as §3
[19] = AUC (0-infinity) in Sprague-Dawley rat at 10 mg/kg, po; assay type: ADME, organism-based; parameters: time infinity, dose 10 mg/kg, route oral; conditions: plasma; method in brief: as §1
[20] = molecular target: T2, Calpain-1 catalytic subunit (Homo sapiens, UniProt P07384); test: Inhibition of human erythrocyte mu calpain; method in brief: as §2
T2 sequence (P07384 whole entry): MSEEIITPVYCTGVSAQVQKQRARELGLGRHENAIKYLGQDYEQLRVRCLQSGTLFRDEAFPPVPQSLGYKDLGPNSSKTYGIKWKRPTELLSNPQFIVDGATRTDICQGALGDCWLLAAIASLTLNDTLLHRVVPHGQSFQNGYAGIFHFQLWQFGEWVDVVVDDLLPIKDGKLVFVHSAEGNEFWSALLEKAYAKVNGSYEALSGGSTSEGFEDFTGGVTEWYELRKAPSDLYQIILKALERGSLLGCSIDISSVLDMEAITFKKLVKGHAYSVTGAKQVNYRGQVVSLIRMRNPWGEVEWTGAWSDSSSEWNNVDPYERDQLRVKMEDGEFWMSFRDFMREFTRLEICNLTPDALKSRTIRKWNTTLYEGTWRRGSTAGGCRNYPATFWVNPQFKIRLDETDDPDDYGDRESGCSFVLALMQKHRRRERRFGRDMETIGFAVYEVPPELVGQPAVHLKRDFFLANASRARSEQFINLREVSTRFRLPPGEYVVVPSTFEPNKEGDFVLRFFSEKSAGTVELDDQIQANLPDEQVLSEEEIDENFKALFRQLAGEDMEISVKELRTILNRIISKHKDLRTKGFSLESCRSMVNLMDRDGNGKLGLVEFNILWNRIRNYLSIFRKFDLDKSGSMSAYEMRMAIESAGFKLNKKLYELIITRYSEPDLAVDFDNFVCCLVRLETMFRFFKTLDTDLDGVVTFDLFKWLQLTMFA

AUC(0-inf) [1] [µM·h]	bioavailability [2] [%]	Vd [3] [L/kg]	clearance [4] [mL/min/kg]	IC50 [6] [nM]	half-life [9] [min]	remaining at 0.5 h [12] [%]	solubility [13] [µg/mL]	IC50 [20] [nM]	SMILES	further results
1.5	18	6.1	89	49	42	3	100 (≈ 268 µM)		CC(C)C[C@@H](C=O)NC(=O)[C@@H](NS(=O)(=O)c1ccc(F)cc1)C(C)C	logD [5]: 1.7; Tmax [7]: 60 min; AUC(0-inf) [8]: 45 µM·h; Activity (Rattus norvegicus [10]): Active; Papp A→B [11]: 2.6 ×10⁻⁶ cm/s; Cmax [14]: 9.4 µM
						25	5.3 (≈ 11.2 µM)		CCCCNC(=O)C(=O)[C@H](CC(C)C)NC(=O)[C@@H](NS(=O)(=O)c1ccc(F)cc1)C(C)C	
				> 100000				> 100000	CC(C)C[C@@H](C#N)NC(=O)[C@@H](NS(=O)(=O)c1ccc(F)cc1)C(C)C	

The next lines start with the molecule.

SMILES	AUC(0-inf) [1] [µM·h]	bioavailability [2] [%]	Vd [3] [L/kg]	clearance [4] [mL/min/kg]	IC50 [6] [nM]	half-life [9] [min]	remaining at 0.5 h [12] [%]	solubility [13] [µg/mL]	IC50 [20] [nM]	further results
CC(C)C[C@H](NC(=S)Nc1ccccc1)C(=O)N[C@H]1CCOC1O (stereo partly specified)	2.6	66	2.3	55	190	114	100		86	Activity (Rattus norvegicus [15]): inactive; Tmax [16]: 15 min; Cmax [17]: 5.6 µM; Activity (Rattus norvegicus [18]): 6.38; AUC(0-inf) [19]: 5.7 µM·h
CC(C)C[C@@H](/C=N/NC(=O)CN(C)C)NC(=O)[C@@H](NS(=O)(=O)c1ccc(F)cc1)C(C)C							64			
CC(C)[C@H](NS(=O)(=O)c1ccc(F)cc1)C(=O)N[C@H]1CCOC1O (stereo partly specified)					2600		79	1500 (≈ 4160 µM)	880	
